Tests used:
Cathepsin F [1] = biological target: T1, Cathepsin F (Homo sapiens, UniProt Q9UBX1); assay: Inhibition of human recombinant cathepsin F using Z-Phe-Arg-AMC as substrate by fluorimetric analysis
T1 sequence (Q9UBX1 whole entry): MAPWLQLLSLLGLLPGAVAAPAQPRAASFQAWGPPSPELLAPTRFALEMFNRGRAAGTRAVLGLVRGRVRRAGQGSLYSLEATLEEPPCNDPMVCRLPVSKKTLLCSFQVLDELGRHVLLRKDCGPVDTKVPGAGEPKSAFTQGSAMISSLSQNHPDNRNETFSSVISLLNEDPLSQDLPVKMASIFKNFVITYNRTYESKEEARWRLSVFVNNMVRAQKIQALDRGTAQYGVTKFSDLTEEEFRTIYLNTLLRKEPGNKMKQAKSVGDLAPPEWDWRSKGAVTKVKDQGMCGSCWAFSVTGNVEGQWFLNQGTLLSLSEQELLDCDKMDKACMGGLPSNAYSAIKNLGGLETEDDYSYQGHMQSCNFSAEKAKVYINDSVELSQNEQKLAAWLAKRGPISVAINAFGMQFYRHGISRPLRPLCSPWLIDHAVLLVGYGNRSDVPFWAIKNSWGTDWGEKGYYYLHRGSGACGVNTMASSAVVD
Procedure, shortened: (§1)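 Human enzyme activity was followed with a chromogenic or fluorogenic peptide substrate, in duplicate experiments at five or more inhibitor concentrations. Mean steady-state rates were plotted against inhibitor concentration and fitted by nonlinear regression to give IC50. IC50 was then corrected to zero substrate concentration to give Ki. Standard errors of the regression are reported.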

Procathepsin L [2] = biological target: T2, Procathepsin L (Homo sapiens, UniProt P07711); assay: Inhibition of human cathepsin L using Z-Phe-Arg-pNA as substrate by spectrophotometric analysis; conditions: TDE = time-dependent effect; procedure, shortened: as §1
Target sequence in this assay (P07711 114-333 limits assumed): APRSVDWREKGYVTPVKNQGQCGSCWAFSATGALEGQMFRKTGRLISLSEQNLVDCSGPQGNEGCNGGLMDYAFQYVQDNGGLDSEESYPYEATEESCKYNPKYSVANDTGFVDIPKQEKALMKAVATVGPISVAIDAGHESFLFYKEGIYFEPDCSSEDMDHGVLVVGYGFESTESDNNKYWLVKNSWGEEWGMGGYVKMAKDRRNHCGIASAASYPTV

[3] = biological target: T3, Cathepsin K (Homo sapiens) (UniProt P43235); assay: Inhibition of human cathepsin K using Z-Leu-Arg-AMC as substrate by fluorimetric analysis; conditions: TDE = time-dependent effect; procedure, shortened: as §1
T3 sequence (whole entry): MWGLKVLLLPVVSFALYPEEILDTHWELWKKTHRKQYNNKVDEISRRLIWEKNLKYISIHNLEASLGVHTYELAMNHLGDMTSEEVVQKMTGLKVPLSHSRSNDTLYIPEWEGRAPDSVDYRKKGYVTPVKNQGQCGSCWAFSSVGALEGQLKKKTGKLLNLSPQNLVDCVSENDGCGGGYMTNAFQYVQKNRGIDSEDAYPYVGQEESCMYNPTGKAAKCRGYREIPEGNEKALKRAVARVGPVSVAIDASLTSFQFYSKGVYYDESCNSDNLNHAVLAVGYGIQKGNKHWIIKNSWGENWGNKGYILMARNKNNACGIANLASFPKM

Cathepsin B [4] = biological target: T4, Cathepsin B (Homo sapiens, UniProt P07858); assay: Inhibition of human cathepsin B using Z-Arg-Arg-pNA as substrate by spectrophotometric analysis; conditions: TDE = time-dependent effect; procedure, shortened: as §1
Procathepsin L [5] = biological target: T2, Procathepsin L; assay: Inhibition of human cathepsin L using Z-Phe-Arg-pNA as substrate after 80 mins by spectrophotometric analysis
Target sequence in this assay (P07711 whole entry): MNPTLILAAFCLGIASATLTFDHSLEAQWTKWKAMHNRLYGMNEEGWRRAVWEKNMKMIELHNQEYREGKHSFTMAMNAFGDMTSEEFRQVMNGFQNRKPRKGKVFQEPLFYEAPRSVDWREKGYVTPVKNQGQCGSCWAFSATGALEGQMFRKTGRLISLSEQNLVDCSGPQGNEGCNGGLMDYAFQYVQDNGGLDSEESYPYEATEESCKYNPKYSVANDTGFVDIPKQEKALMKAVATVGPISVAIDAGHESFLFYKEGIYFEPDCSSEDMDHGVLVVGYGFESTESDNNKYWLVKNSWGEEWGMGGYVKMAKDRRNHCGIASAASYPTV

Cathepsin S [6] = biological target: T5, Cathepsin S (Homo sapiens, UniProt P25774); assay: Inhibition of human cathepsin S using Z-Phe-Val-Arg-pNA as substrate after 80 mins by spectrophotometric analysis
T5 sequence (P25774 whole entry): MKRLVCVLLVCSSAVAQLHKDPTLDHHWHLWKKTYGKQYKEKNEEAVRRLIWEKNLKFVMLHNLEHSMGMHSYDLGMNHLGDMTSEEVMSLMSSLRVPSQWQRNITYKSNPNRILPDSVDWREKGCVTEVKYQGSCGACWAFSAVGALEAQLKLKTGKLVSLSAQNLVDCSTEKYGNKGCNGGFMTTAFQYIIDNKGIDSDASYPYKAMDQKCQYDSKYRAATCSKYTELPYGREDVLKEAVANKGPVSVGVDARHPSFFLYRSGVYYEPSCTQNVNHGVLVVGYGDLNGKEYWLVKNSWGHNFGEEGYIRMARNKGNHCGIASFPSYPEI

Cathepsin K [7] = biological target: T6, Cathepsin K (Homo sapiens, UniProt P43235); assay: Inhibition of human cathepsin K using Z-Leu-Arg-AMC as substrate after 80 mins by fluorimetric analysis
T6 sequence (P43235 whole entry): T3 sequence (whole entry)

Cathepsin B [8] = biological target: T4, Cathepsin B; assay: Inhibition of human cathepsin B using Z-Arg-Arg-pNA as substrate after 80 mins by spectrophotometric analysis
Cathepsin S [9] = biological target: T5, Cathepsin S; assay: Inhibition of human cathepsin S using Z-Phe-Val-Arg-pNA as substrate after 10 mins by spectrophotometric analysis
Cathepsin K [10] = biological target: T6, Cathepsin K; assay: Inhibition of human cathepsin K using Z-Leu-Arg-AMC as substrate after 10 mins by fluorimetric analysis
Cathepsin B [11] = biological target: T4, Cathepsin B; assay: Inhibition of human cathepsin B using Z-Arg-Arg-pNA as substrate after 10 mins by spectrophotometric analysis
Cathepsin F [12] = biological target: T1, Cathepsin F; assay: Inhibition of human recombinant cathepsin F using Z-Phe-Arg-AMC as substrate after 8 min by fluorimetric analysis
Procathepsin L [13] = biological target: T2, Procathepsin L; assay: Inhibition of human cathepsin L using Z-Phe-Arg-pNA as substrate after 10 mins by spectrophotometric analysis
Target sequence in this assay (P07711 whole entry): as the sequence (P07711 whole entry) above

| SMILES | Ki (Cathepsin F [1]) | inhibition (Procathepsin L [2]) | inhibition [3] | inhibition (Cathepsin B [4]) | Ki (Procathepsin L [5]) | Ki (Cathepsin S [6]) | Ki (Cathepsin K [7]) | Ki (Cathepsin B [8]) | Ki (Cathepsin S [9]) | Ki (Cathepsin K [10]) | Ki (Cathepsin B [11]) | Ki (Cathepsin F [12]) | Ki (Procathepsin L [13]) |
| --- | --- | --- | --- | --- | --- | --- | --- | --- | --- | --- | --- | --- | --- |
| CC(C)CS(=O)(=O)C[C@H](NC(=O)c1ccccc1)C(=O)NCC#N |  |  |  |  |  |  |  |  | 0.033 µM | > 40 µM | 24 µM | > 40 µM | 37 µM |
| CC(C)CS(=O)(=O)CC(NC(=O)c1ccccc1)C(=O)NCC#N (racemic) |  |  |  |  |  |  |  |  | 0.04 µM | > 40 µM | 40 µM | > 40 µM | > 40 µM |
| CC(C)CS(=O)(=O)CC(NC(=O)c1cccs1)C(=O)NCC#N (racemic) |  |  |  |  |  |  |  |  | 0.045 µM | > 40 µM | 24 µM | > 40 µM | > 40 µM |
| CC(C)CS(=O)(=O)CC(NC(=O)c1ccc(-c2ccsc2)s1)C(=O)NCC#N (racemic) |  |  |  |  |  |  |  |  | 0.061 µM | > 4 µM | 5.4 µM | > 4 µM | > 4 µM |
| CC(C)CS(=O)(=O)CC(NC(=O)c1ccc(-c2cccs2)cc1)C(=O)NCC#N (racemic) |  |  |  |  |  |  |  |  | 0.2 µM | > 4 µM | 3.9 µM | > 4 µM | > 4 µM |
| CC(C)CS(=O)(=O)CC(NC(=O)c1ccc(-c2cccs2)s1)C(=O)NCC#N (racemic) |  |  |  |  |  |  |  |  | 0.094 µM | 1.1 µM | 3.4 µM | 3.2 µM | > 4 µM |
| CC(C)CS(=O)(=O)CC(NC(=O)c1cc2ccsc2s1)C(=O)NCC#N (racemic) |  |  |  |  |  |  |  |  | 0.1 µM | > 4 µM | 7.2 µM | > 4 µM | > 4 µM |

The next lines start with the values.

| Ki (Cathepsin F [1]) | inhibition (Procathepsin L [2]) | inhibition [3] | inhibition (Cathepsin B [4]) | Ki (Procathepsin L [5]) | Ki (Cathepsin S [6]) | Ki (Cathepsin K [7]) | Ki (Cathepsin B [8]) | Ki (Cathepsin S [9]) | Ki (Cathepsin K [10]) | Ki (Cathepsin B [11]) | Ki (Cathepsin F [12]) | Ki (Procathepsin L [13]) | SMILES |
| --- | --- | --- | --- | --- | --- | --- | --- | --- | --- | --- | --- | --- | --- |
| 0.021 µM | tde | tde | tde | 0.015 µM | 0.00055 µM | 0.00066 µM | 0.0058 µM |  |  |  |  |  | CC(C)CS(=O)(=O)C[C@H](NC(=O)c1ccccc1)C(=O)N(C)N(C)C#N |
|  |  |  |  |  |  |  |  | 0.061 µM | > 4 µM | 5.1 µM | > 4 µM | > 4 µM | CC(C)CS(=O)(=O)CC(NC(=O)c1ccc(-c2ccccc2)s1)C(=O)NCC#N (racemic) |
|  |  |  |  |  |  |  |  | 0.06 µM | > 4 µM | 6.4 µM | > 4 µM | > 4 µM | CC(C)CS(=O)(=O)CC(NC(=O)c1cc(-c2ccccc2)cs1)C(=O)NCC#N (racemic) |
|  |  |  |  |  |  |  |  | 0.076 µM | > 4 µM | 34 µM | > 4 µM | > 4 µM | CC(C)CS(=O)(=O)CC(NC(=O)c1ccc(-c2nnn[nH]2)s1)C(=O)NCC#N (racemic) |
|  |  |  |  |  |  |  |  | 0.089 µM | > 4 µM | 6.8 µM | > 4 µM | > 4 µM | CC(C)CS(=O)(=O)CC(NC(=O)c1cc2ccccc2s1)C(=O)NCC#N (racemic) |
